# Experimental data from ChEMBL document CHEMBL2331415, “Tubulin inhibitors from an endophytic fungus isolated from Cedrus deodara” (2013).
# Active and inactive are the calls of the source. No cut-off for these calls is given here.
# Assays:
# HCT-116 [1] = test: Cytotoxicity against human HCT116 cells at 1 uM after 48 hrs by sulforhodamine B assay; type: functional
# Procedure, shortened: (§1)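 Cells kept in RPMI-1640 with 10% FCS and 1% penicillin-G at 37 °C under 5% CO2. Seeded at 8000–14 000 cells/100 μL and exposed for 48 h. Fixed with ice-cold TCA for 1 h at 4 °C, then water-washed and stained with 0.4% SRB for 0.5 h at room temperature. Unbound dye removed with 1% acetic acid; bound dye dissolved in 10 mM Tris (pH 10.05) and read at 540 nm.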
# THP-1 [2] = test: Cytotoxicity against human THP1 cells at 1 uM after 48 hrs by sulforhodamine B assay; type: functional; procedure, shortened: as §1
# Tubulin (Homo sapiens) [3] = target: T1, Tubulin (Homo sapiens) (UniProt P68371+Q9H4B7+P0DPH7+P68366+Q13509+Q71U36+P04350+Q3ZCM7+P07437+P68363+Q9BQE3+Q6PEY2+Q13885+Q9BVA1+Q9BUF5); test: Stabilization of tubulin polymerization in human THP1 cells at 1 uM after 24 hrs by immunofluorescence microscopic analysis; type: cell-based; details: THP-1
# Procedure, shortened: (§2)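 THP-1 seeded at 1 × 10^5 cells/well on coverslips and allowed to adhere for 24 h before treatment. Fixed in 4% paraformaldehyde for 10 min, permeabilized with 0.5% Triton-X for 5 min and blocked with 10% goat serum. Probed with anti-α-tubulin (1:100, 1 h) then Alexa Fluor 488 secondary (1:500, 1 h), counterstained with DAPI 1 μg/mL and imaged by confocal microscopy. Three separate experiments.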
# A549 [4] = test: Cytotoxicity against human A549 cells at 1 uM after 48 hrs by sulforhodamine B assay; type: functional; procedure, shortened: as §1
# THP-1 [5] = test: Cytotoxicity against human THP1 cells at 20 uM after 48 hrs by sulforhodamine B assay; type: functional
# Procedure, shortened: (§3)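 Cells grown in RPMI-1640 with 10% FCS and 1% penicillin-G at 37 °C, 5% CO2. Seeded at 8000–14 000 cells/100 μL and exposed for 48 h. Fixed with ice-cold TCA for 1 h at 4 °C, stained with 0.4% SRB for 0.5 h at room temperature, washed with 1% acetic acid, bound dye solubilised in 10 mM Tris pH 10.05, read at 540 nm.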
# A549 [6] = test: Cytotoxicity against human A549 cells at 20 uM after 48 hrs by sulforhodamine B assay; type: functional; procedure, shortened: as §3
# HCT-116 [7] = test: Cytotoxicity against human HCT116 cells at 20 uM after 48 hrs by sulforhodamine B assay; type: functional; procedure, shortened: as §3
# Tubulin (Homo sapiens) [8] = target: T1, Tubulin (Homo sapiens); test: Inhibition of tubulin in human THP1 cells assessed as disruption and loss of microtubule organization at 50 uM after 48 hrs by immunofluorescence microscopic analysis; type: cell-based; details: THP-1; procedure, shortened: as §2
# HCT-116 [9] = test: Cytotoxicity against human HCT116 cells at 50 uM after 48 hrs by sulforhodamine B assay; type: functional; procedure, shortened: as §1
# SK-HEP1 = test: Cytotoxicity against human SKHEP1 cells at 50 uM after 48 hrs by sulforhodamine B assay; type: functional; procedure, shortened: as §1
# HL-60 [10] = test: Induction of apoptosis in human HL60 cells assessed as condensation and fragmentation of nuclei at 50 uM after 30 hrs by DAPI staining based inverted fluorescence microscopy; type: functional, cell-based
# Procedure, shortened: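 HL-60 seeded at 2 × 10^5 cells/mL in medium with 10% FCS and treated for 30 h at 37 °C, added from DMSO stock; controls got DMSO vehicle only. Air-dried smears fixed in methanol at −20 °C for 20 min, stained with DAPI 1 μg/mL in PBS for 20 min at room temperature in the dark, mounted in glycerol–PBS (1:1) and viewed by inverted fluorescence microscopy (40×).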
# THP-1 [11] = test: Cytotoxicity against human THP1 cells at 50 uM after 48 hrs by sulforhodamine B assay; type: functional; procedure, shortened: as §1
# A549 [12] = test: Cytotoxicity against human A549 cells at 50 uM after 48 hrs by sulforhodamine B assay; type: functional; procedure, shortened: as §1
# HL-60 [13] = test: Induction of apoptosis in human HL60 cells assessed as condensation, smoothening of the cell surface, blebbing of plasma membrane at 30 uM after 30 hrs by scanning electron microscopy; type: functional, cell-based
# PC-3 [14] = test: Cytotoxicity against human PC3 cells at 50 uM after 48 hrs by sulforhodamine B assay; type: functional; procedure, shortened: as §1
# HL-60 [15] = test: Induction of apoptosis in human HL60 cells assessed as condensation, smoothening of the cell surface, blebbing of plasma membrane and formation of apoptotic bodies at 50 uM after 30 hrs by scanning electron microscopy; type: functional, cell-based
# PC-3 [16] = test: Cytotoxicity against human PC3 cells at 1 uM after 48 hrs by sulforhodamine B assay; type: functional; procedure, shortened: as §1
Compound,Activity (HCT-116 [1]) [%],Activity (THP-1 [2]) [%],Activity (Tubulin (Homo sapiens) [3]),Activity (A549 [4]) [%],Activity (THP-1 [5]) [%],Activity (A549 [6]) [%],Activity (HCT-116 [7]) [%],microtubule disruption (Tubulin (Homo sapiens) [8]),Activity (HCT-116 [9]) [%],Activity (SK-HEP1) [%],Activity (HL-60 [10]),Activity (THP-1 [11]) [%],Activity (A549 [12]) [%],Activity (HL-60 [13]),Activity (PC-3 [14]) [%],Activity (HL-60 [15]),Activity (PC-3 [16]) [%]
CC(=O)O[C@H]1C(=O)[C@@]2(C)[C@H]([C@H](OC(=O)c3ccccc3)[C@]3(O)C[C@H](OC(=O)[C@H](O)[C@@H](NC(=O)c4ccccc4)c4ccccc4)C(C)=C1C3(C)C)[C@]1(OC(C)=O)CO[C@@H]1C[C@@H]2O [PACLITAXEL],72,71,Active,82,,,,,,,,,,,,,
O=c1[nH]cc(F)c(=O)[nH]1 [FLUOROURACIL],,,,,84,22,55,,,,,,,,,,
C[C@@H]1C[C@H]2CC(=O)C[C@H](C2)O1,,,,,,,,Active,59,26,Active,0,71,Active,23,Active,
CC1=C[C@H](O)[C@@H]2O[C@@H]2C1=O,,,,,,,,Active,56,100,Active,50,98,Active,22,Active,
CO[C@@]12[C@H](COC(N)=O)C3=C(C(=O)C(C)=C(N)C3=O)N1C[C@@H]1N[C@@H]12 [MITOMYCIN],,,,,,,,,,,,,,,,,59
C[C@H]1C[C@H]2CCCC(O)=C2C(=O)O1,,,,,,,,Active,44,23,Active,54,15,Active,23,Active,
C[C@H]1C[C@H]2CC[C@H](O)C(O)=C2C(=O)O1,,,,,,,,Active,35,3,Active,40,35,Active,34,Active,
